Assay [1] addresses T1, ZMYND8-PHD/Bromo (ZMYND8-PB) (Homo sapiens, UniProt Q9ULU4).
T1 sequence (Q9ULU4 75-268 limits assumed): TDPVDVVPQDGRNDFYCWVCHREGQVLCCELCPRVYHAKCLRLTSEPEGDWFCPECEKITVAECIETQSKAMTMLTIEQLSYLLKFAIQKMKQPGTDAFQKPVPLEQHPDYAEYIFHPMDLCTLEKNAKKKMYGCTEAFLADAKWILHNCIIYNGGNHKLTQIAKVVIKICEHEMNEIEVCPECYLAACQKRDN
Briefly: Isothermal titration calorimetry. The format is binding. As to conditions: ITC. Summed up:
(§1)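 ZMYND8 PHD/Bromo/PWWP region, with its point and deletion mutants, was cloned into a bacterial GST-fusion expression vector and expressed as recombinant protein. Binding to histone H3 peptides was measured by isothermal titration calorimetry, and KD was taken from the titration.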
Background: ITC needs no label: the signal is the heat of the interaction.

Assay [2] addresses T2, ZMYND8-PHD/Bromo/PWWP (ZMYND8-PBP) (Homo sapiens, UniProt Q9ULU4).
T2 sequence (Q9ULU4 93-426 isoform Q9ULU4-10): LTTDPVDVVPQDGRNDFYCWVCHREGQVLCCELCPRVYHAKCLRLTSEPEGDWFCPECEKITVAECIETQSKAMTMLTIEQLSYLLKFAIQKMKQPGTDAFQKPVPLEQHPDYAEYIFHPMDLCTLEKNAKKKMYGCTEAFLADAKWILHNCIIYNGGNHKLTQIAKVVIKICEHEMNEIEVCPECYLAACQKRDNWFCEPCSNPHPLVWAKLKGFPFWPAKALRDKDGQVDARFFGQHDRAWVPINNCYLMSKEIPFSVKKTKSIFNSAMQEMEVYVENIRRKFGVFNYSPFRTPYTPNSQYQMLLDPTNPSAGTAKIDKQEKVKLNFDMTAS
Put plainly: Isothermal titration calorimetry. The format is binding. The settings on record: ITC. Summed up: as §1

Assay [3] relates to GST-tagged ZMYND8-PB (ZMYND8-PHD/Bromo). Briefly: Peptide pull-down assay, GST-tagged ZMYND8-PB. Format: binding, human. As to conditions: biotinylated peptides. Summed up: (§2)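 Biotinylated histone peptides were used to pull down GST-tagged ZMYND8 fragments expressed in bacteria from a GST-fusion vector. These fragments were PHD/Bromo, PHD/Bromo/PWWP, or deletion mutants of PHD/Bromo. The deletion mutants were tested against the H3 (1-21) peptide.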

Another assay has as its system ZMYND8-PHD. Put plainly: Peptide pull-down assay, ZMYND8-PHD alone. Format: binding, human. The settings on record: H3 (1-21) peptide. Summed up: as §2
In assay [4] the test system is ZMYND8-PBP, alanine mutation of D96. Put plainly: ITC, ZMYND8-PBP alanine mutant of D96. Format: binding, human. The settings on record: H3K4me0 (1-25aa). Summed up:
as §1

The test system of assay [5] is ZMYND8-PBP, alanine mutation of D99. Put plainly: ITC, ZMYND8-PBP alanine mutant of D99. The format is binding, human. The settings on record: H3K4me0 (1-25aa). Summed up:
as §1

Assay [6] deals with ZMYND8-PBP, alanine mutation of D104. Put plainly: ITC, ZMYND8-PBP alanine mutant of D104. The format is binding, human. As to conditions: H3K4me0 (1-25aa). Summed up: as §1
A further assay concerns ZMYND8-PBP, D108A. Briefly: ITC, ZMYND8-PBP alanine mutant of D108. Format: binding, human. As to conditions: H3K4me0 (1-25aa). Summed up:
as §1

Assay [7] has as its system ZMYND8-PBP, alanine mutation of E124. Briefly: ITC, ZMYND8-PBP alanine mutant of E124. Format: binding, human. The settings on record: H3K4me0 (1-25aa). Summed up: as §1
In assay [8] the test system is N-terminal truncated version of ZMYND8-PBP (residue 103-426). Briefly: ITC, N-terminal truncated ZMYND8-PBP. The format is binding, human. As to conditions: H3K4me0 (1-25aa). Summed up:
as §1

Another assay relates to ZMYND8-PBP, F109D. Briefly: ITC, ZMYND8-PBP F109D. Format: binding, human. As to conditions: H3K4me0 (1-25aa), relative to ZMYND8-PBP. Summed up: as §1

As to “H3K4me0: unmethylated H3K4 (H3 [1-21aa]; referred to as "H3K4me0")”, the Kd in [1] was ~15 µM; in assay [2] it was ~7.2 µM. Moreover, in [3], the “interaction with ZMYND8-PB (pull-down), 300 mM NaCl wash” value is listed as “interacted”. In addition, in the assay on ZMYND8-PHD, the “interaction with ZMYND8-PHD alone (pull-down)” value is “did not interact”. Besides, the “H3K4me0-binding activity of mutant” value in assay [4] was “significant losses”; in assay [5] it was “significant losses”; in assay [6], “significant losses”; with ZMYND8-PBP, D108A it was “significant losses”; in assay [7], “significant losses”. Besides, in [8], the “H3K4me0-binding activity of truncated ZMYND8-PBP” value is recorded as “significant losses”. The “enhancement of PBP's binding activity by F109D” value in the assay with ZMYND8-PBP, F109D is given as ~ 11 fold.

One may read the Kd as the free concentration of one partner at which half of the binding sites on the other are occupied at equilibrium, for simple one-to-one binding.

Source of the values: PMC4975651 (Molecular cell, 2016).
